# Compound activity (PubChem)
# FXN GAA850 act – FXN promoter activators, primary screen, cell-based, luciferase luminescence, HEK293 lucGAA850. HEK293 lucGAA850 FXN promoter luciferase reporter, 24 h; percent of 10 µM SAHA response. activation, % at 6 µM. 0.56% of 360,000 active. AID 540364, 2011;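 active means activation above the average of all compounds screened plus 3 SD, cutoff fixed separately per campaign, cut at about 7.5% in these data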;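 further: 0% = DMSO wells and 100% = 10 µM SAHA wells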
# STAT3 activator – IL-6 driven STAT3 reporter potentiators, primary screen, U3A cells, luciferase, luminescence, MLSCN library. IL-6 STAT3-luciferase reporter; 100% = signal with IL-6 EC80 alone. activation (% of control), % at 5.6 µM. 0.91% of 190,000 active;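 active means activation above the screen-wide mean of compound activation plus 3 SD, cut at about 130% in these data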;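 further: 0% = background luminescence of wells with medium and substrate only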
#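 Material: human U3A cells carrying STAT3-luciferase construct. Measured by: reporter luminescence signal. Timing: compound 1 h, then IL-6 6 h at 37 °C.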
# AHR act – AHR activators, primary screen, cell-based, luminescence, luciferase reporter, human | Aryl hydrocarbon receptor (Homo sapiens), P35869 | AHR-responsive luciferase reporter cells | activation, % at 5 µM | 2.5% of 320,000 active; in the data active means activation above about 47%;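 further: 0% = vehicle wells and 100% = reference agonist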
# Target sequence (P35869 whole entry, looked up): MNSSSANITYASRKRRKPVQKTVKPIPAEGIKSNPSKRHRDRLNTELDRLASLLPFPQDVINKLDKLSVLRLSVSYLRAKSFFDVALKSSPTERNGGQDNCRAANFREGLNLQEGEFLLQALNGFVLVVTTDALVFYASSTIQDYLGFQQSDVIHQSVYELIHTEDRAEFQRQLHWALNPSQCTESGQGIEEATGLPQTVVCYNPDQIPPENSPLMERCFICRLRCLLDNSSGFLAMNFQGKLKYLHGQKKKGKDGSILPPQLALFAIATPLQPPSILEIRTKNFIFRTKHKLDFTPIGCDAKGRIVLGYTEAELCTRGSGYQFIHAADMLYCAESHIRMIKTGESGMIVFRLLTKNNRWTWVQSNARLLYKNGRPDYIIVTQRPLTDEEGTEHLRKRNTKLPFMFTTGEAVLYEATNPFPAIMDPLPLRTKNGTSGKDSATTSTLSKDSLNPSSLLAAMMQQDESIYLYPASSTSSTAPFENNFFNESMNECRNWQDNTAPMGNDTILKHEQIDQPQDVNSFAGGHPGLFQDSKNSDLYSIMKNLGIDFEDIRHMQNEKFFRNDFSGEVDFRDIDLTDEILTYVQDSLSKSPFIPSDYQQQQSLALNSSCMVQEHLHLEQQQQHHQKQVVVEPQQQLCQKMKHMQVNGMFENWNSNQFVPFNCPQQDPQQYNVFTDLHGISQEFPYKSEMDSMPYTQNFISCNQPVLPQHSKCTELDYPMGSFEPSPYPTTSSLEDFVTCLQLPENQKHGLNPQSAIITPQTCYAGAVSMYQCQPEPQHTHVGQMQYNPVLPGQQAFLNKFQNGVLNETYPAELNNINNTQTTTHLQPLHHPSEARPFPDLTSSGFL
# ABCB6 inh MLPCN – ABCB6 transporter inhibitors, primary screen, K562-ABCB6 cells, flow cytometry, MLPCN library. ATP-binding cassette sub-family B member 6 (Homo sapiens), Q9NP58. K562-ABCB6 porphyrin accumulation, 1 h; stronger effect = lower value. fluorescence ratio to DMSO, % at 10 µM. 0.19% of 360,000 active;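 active means fluorescence ratio to DMSO below 75%, the collection mean minus 3 SD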;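 further: signal is porphyrin accumulated inside mitochondria; 100% equals median channel fluorescence of DMSO control wells; lower ratio means ABCB6 inhibition with less porphyrin fluorescence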
# An asterisk follows results filed as active; nt = no result given; ! = a repeat was not active. The list is not random: actives were taken first. Their share in the collection is about 3.3%.
SMILES,FXN GAA850 act,STAT3 activator,AHR act,ABCB6 inh MLPCN
Cc1ccc(NC(=O)c2cc(=O)c3ccccc3o2)cc1,1,122,55*,99
COc1ccc(CCNC(=O)C/C(C)=N/NC(=O)C2CCCCC2)cc1OC,3,96,3,98
Cc1ccc(NC(=O)/C(=C/c2cccc([N+](=O)[O-])c2)NC(=O)C2CCCCC2)cc1,-2,96,-1,72*
CNC(=O)COc1ccc2oc3c(c2c1)CCCC3,1,nt,7,96
Cc1[nH]c2ccccc2c1/C=N/NC(=O)c1cccc(Br)c1,1,nt,68*,102
N#C/C(C(N)=O)=C1/CCCN1Cc1ccccc1,0,nt,-2,95
CCCn1c(NC(=O)c2ccccc2Br)nc2ccccc21,1,95,47*,93
Cc1cccn2c(N)c(-c3ccccc3)nc12,-1,134*,37,85
CCNC(=O)C1(C)CCN1CCC(=O)c1ccc(Br)cc1 (stereo not given),1,nt,nt,102
Cc1ccc(/C=N/Nc2nc(C(C)(C)C)cs2)o1,3,104,50*,103
Cc1cc(N2CCN(c3ccccc3)CC2)nc(-c2ccccc2O)n1,2,87,78*,90
Cc1ccc(S(=O)(=O)N2CCN(CC(=O)N/N=C\c3ccc(O)c(O)c3)CC2)cc1,4,nt,1,90
Cc1ccc(C)c(N2CC(C(=O)OCC(=O)Nc3cc(C)on3)CC2=O)c1 (stereo not given),-1,nt,-1,103
CCCN1CCC2(CC1)C(C#N)=C(N)Oc1c2sc2nc(C)cc(C)c12,1,99,61*,103
COC(=O)Nc1ccc(S(=O)(=O)N2CCC(C(=O)N3CCCC(C)C3)CC2)cc1 (stereo not given),-1,100,-3,95
Fc1cccc2sc(Nc3nc4cc5c(cc4s3)OCCO5)nc12,0,93,60*,90
Cc1ccc2cccc(NC(=S)NC(=O)c3ccnn3C)c2n1,5,116,55*,98
CCCCCCn1c(SCC(=O)c2c(N)n(C)c(=O)n(C)c2=O)nc2ccccc21,6,100,0,95
Cc1ccc(NC(=O)c2ccoc2C)cc1C,2,94,11,97
COc1ccc2oc(C(=O)Nc3nnc(C)s3)c(C)c2c1,2,nt,-7,100
CCCOP(=O)(OCCC)C(Nc1ccc(C(C)C)cc1)c1ccc([N+](=O)[O-])cc1 (stereo not given),-2,125,60*,92
CC(c1ccon1)N(C)Cc1cn[nH]c1-c1ccc(-c2ccccc2)cc1 (stereo not given),3,100,61*,102
COC(=O)c1oc2ccccc2c1N,2,92,77*,140
O=C(c1ccco1)N1CCN(C(=O)c2cccn3c(=O)c4c5c(sc4nc23)CCCC5)CC1,2,nt,nt,100
Nc1ccc(O)c2ccccc12,nt,nt,57*,nt
SMILES,FXN GAA850 act,STAT3 activator,AHR act,ABCB6 inh MLPCN
Cc1sc(NC(=O)C2=COCCO2)nc1-c1ccc(Cl)cc1,0,nt,65*,93
CCOC(=O)Nc1sc2nc(C)cc(C)c2c1-n1cccc1,0,104,70*,101
COc1ccc(C(=O)Nc2ccc(Cn3ccnc3)cc2)cc1OC,0,nt,51*,100
CC(NC(=O)COC(=O)c1c[nH]c2ccccc12)c1ccccc1 (stereo not given),-3,nt,56*,98
Cc1ccccc1-c1nc(CS(=O)(=O)CC(=O)NCCCN2CCN(C)CC2)c(C)o1,2,nt,-3,98
CCn1c(/C=C/c2c(C)[nH]c3ccccc23)nc2ccccc2c1=O,3,116,65*,96
CC(=O)Nc1sc2c(c1-c1nc3ccccc3s1)CN(C(C)C)CC2,23*,nt,74*,121
CCOC(=O)COn1c(=O)c(-c2cc3ccccc3o2)[n+]([O-])c2ccccc21,3,151*,62*,96
O=C(Nc1ccc(OCc2ccccc2Cl)cc1)c1cccnc1,-10,nt,-5,107
Cc1c(C(=O)O)cccc1-c1ccc(/C=N/Nc2ccc(Br)cc2)o1,5,119,134*,96
Cc1ccc(Cl)cc1N1CCN(C(c2ccc(C#N)cc2)c2nnnn2C2CCCC2)CC1 (stereo not given),1,114,0,97
CCC(C)/C(C)=N/NC(=O)c1ccccc1OCCOc1ccccc1 (stereo not given),4,108,79*,103
COc1ccccc1/C=C/c1ccc2cccc(O)c2n1,5,nt,75*,100
O=C(NCCN1CCN(c2ccccc2)CC1)c1cccn2c(=O)c3cc(Cl)ccc3nc12,0,114,94*,94
CC(=O)/C=C(/C)NC(Cc1c[nH]c2ccccc12)C(=O)O (stereo not given),0,133*!,16,91
Cc1ccc2nc(NC(=O)CCn3c(=O)sc4ccccc43)sc2c1,-1,107,18,72*
Cc1cccc(C(=O)OC(C)C(=O)N2CCN(Cc3ccccc3)CC2)c1 (stereo not given),1,nt,nt,94
Oc1[nH]c2ccccc2c1N=Nc1ccccc1Cl,4,nt,nt,96
COc1ccc(NC(=O)Nc2ccc(C)cc2Br)c(OC)c1,3,99,8,98
Cn1c(C(=O)Nc2ccc3c(c2)OCCO3)cc2sccc21,-1,77,42,103
S=c1[nH]nc(-c2ccccc2)n1/N=C/c1ccc(Cl)cc1,1,nt,nt,100
O=C(COc1ccc(F)cc1)N(Cc1ccco1)C1CCS(=O)(=O)C1 (stereo not given),2,nt,2,104
CN(Cc1ccccc1)C(=O)c1cccc(NC(=O)Cc2ccc(NC(=O)C3CCCN(C(=O)C4CCC4)C3)cc2)c1 (stereo not given),1,nt,nt,101
OCCCNc1cc(-c2ccnc(Nc3cccc(Cl)c3)n2)ccn1,-14,nt,18,95
c1cncc(CSc2ccc(-c3ccc4c(c3)OCO4)nn2)c1,3,88,95*,100
SMILES,FXN GAA850 act,STAT3 activator,AHR act,ABCB6 inh MLPCN
CCCCn1c(NC(=S)Nc2ccccc2)nc2ccccc21,0,106,66*,98
COc1cccc(-c2noc(-c3ccoc3C)n2)c1,6,84,69*,97
O=[N+]([O-])c1cccc(-c2c(-c3ccccc3)ncc3ccc(F)cc23)c1,2,nt,7,101
CC(Oc1ccc(C#N)cc1)C(=O)c1ccc(F)c(F)c1 (stereo not given),2,101,-1,99
COc1ccccc1OC(C)C(=O)Nc1ccccc1C(=O)NCC1CCCO1 (stereo not given),-1,nt,2,101
O=C(Nc1cc(Cl)ccc1-n1cncn1)c1cc(F)cc(F)c1,2,nt,41,98
